Activity calls are given as the source filed them. No cut-off for these calls is given here.
Tests used:
[1] = Uncoupling of electron transport protein complex in alkyl pyridine carbonyldithiocarbazates-stimulated rat liver mitochondria assessed as concentration required to 100% uncoupling
Summary of the method: (§1)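 Rat liver mitochondria were isolated by the Hogeboom method, with protein measured by Biuret. Protein varied by footnote, 1.33–2.12 mg/3.3 mL. Mitochondria in state 4 were kept in pH 7.2 medium (200 mM sucrose, 10 mM phosphate, 2 mM MgCl₂, 1 mM EDTA, 10 mM succinate, 1 μg rotenone). They were titrated with compound in Me₂SO, and O₂ uptake was read by Galvani electrode. The minimum concentration giving maximal respiration release was taken; values are means of ≥3 runs.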

[2] = Uncoupling of electron transport protein complex in alkyl pyridine carbonyldithiocarbazates-stimulated rat liver mitochondria up to 100 uM; summary of the method: as §1
[3] = species on record: Rattus norvegicus; experiment: Respiration rate of electron transport protein complex in rat liver mitochondria […] assessed as oxygen consumption at 1 uM in presence of glutamate and malate
Summary of the method: (§2)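 Oxygen uptake by rat liver mitochondria (3.0 mg protein) was measured with a Clark-type electrode at 25 °C. Medium at pH 7.4 held 200 mM sucrose, 10 mM potassium phosphate, 2 mM MgCl₂ and 1 mM EDTA. Substrate was 10 mM glutamate plus 10 mM malate.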

[4] = species on record: Rattus norvegicus; experiment: Respiration rate of electron transport protein complex in rat liver mitochondria […] assessed as oxygen consumption at 5 uM in presence of glutamate and malate; summary of the method: as §2
[5] = species on record: Rattus norvegicus; experiment: Respiration rate of electron transport protein complex in rat liver mitochondria […] assessed as oxygen consumption at 2 uM in presence of glutamate and malate; summary of the method: as §2
[6] = species on record: Rattus norvegicus; experiment: Respiration rate of electron transport protein complex in rat liver mitochondria […] assessed as oxygen consumption at 2 uM in presence of succinate
Summary of the method: (§3)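 State 4 respiration of rat liver mitochondria (3.0 mg protein, 25 °C) was followed with a Clark-type electrode. Medium was pH 7.4 with 200 mM sucrose, 10 mM potassium phosphate, 2 mM MgCl₂ and 1 mM EDTA. Substrate was 10 mM succinate with 1 μg rotenone.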

[7] = species on record: Rattus norvegicus; experiment: Respiration rate of electron transport protein complex in rat liver mitochondria […] assessed as oxygen consumption at 1 uM in presence of ascorbate and TMPD
Summary of the method: (§4)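 Rat liver mitochondria at 3.0 mg protein in pH 7.4 medium (200 mM sucrose, 10 mM potassium phosphate, 2 mM MgCl₂, 1 mM EDTA), 25 °C. Substrate was 10 mM ascorbate plus 200 μM TMPD, with 2 μg rotenone. State 4 respiration was read as oxygen uptake on a Clark-type electrode.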

[8] = species on record: Rattus norvegicus; experiment: Respiration rate of electron transport protein complex in rat liver mitochondria […] assessed as oxygen consumption at 6 uM in presence of ascorbate and TMPD; summary of the method: as §4
[9] = species on record: Rattus norvegicus; experiment: Respiration rate of electron transport protein complex in rat liver mitochondria […] assessed as oxygen consumption at 1 uM in presence of succinate; summary of the method: as §3
[10] = species on record: Rattus norvegicus; experiment: Respiration rate of electron transport protein complex in rat liver mitochondria […] assessed as oxygen consumption at 2 uM in presence of ascorbate and TMPD; summary of the method: as §4
[11] = species on record: Rattus norvegicus; experiment: Respiration rate of electron transport protein complex in rat liver mitochondria […] assessed as oxygen consumption at 5 uM in presence of ascorbate and TMPD; summary of the method: as §4
[12] = Uncoupling of electron transport protein complex in alkyl pyridine carbonyldithiocarbazates-stimulated rat liver mitochondria up to 500 uM; summary of the method: as §1

Row | SMILES | Activity [1] [µM] | further results
1 | CCCCCCCCSC(=S)NNC(=O)c1cccnc1 | 1.3 | 
2 | CCCCCCCCSC(=S)N(C)NC(=O)c1ccccn1 |  | Activity [2]: inactive
3 | CCCCCCCCSC(=S)NNC(=O)c1ccccn1 | 3.7 | 
4 | CCCCCSC(=S)NNC(=O)c1ccncc1 | 17.5 | 
5 | CCCCCCCCSC(=S)NNC(=O)c1ccncc1 | 0.84 | 
6 | CCCCCCSC(=S)N(C)NC(=O)c1ccccn1 |  | Activity [2]: inactive
7 | CCCSC(=S)NNC(=O)c1cccnc1 | 370 | 
8 | CCCCCCCSC(=S)N(C)NC(=O)c1ccccn1 |  | Activity [2]: inactive
9 | CCCCCCSC(=S)NNC(=O)c1ccccn1 | 50 | 
10 | CSC(=S)NNC(=O)c1ccncc1 | 1900 | 
11 | CCCCCCCCCS/C(S)=N/NC(=O)c1ccccn1 | 2.9 | Activity [3]: 89 min⁻¹; Activity [4]: 180 min⁻¹; Activity [5]: 111 min⁻¹; Activity [6]: 250 min⁻¹; Activity [7]: 220 min⁻¹; Activity [8]: 248 min⁻¹; Activity [9]: 167 min⁻¹
12 | CCCCCCSC(=S)NNC(=O)c1cccnc1 | 89 | 
13 | CCCCCCCCCSC(=S)NNC(=O)c1cccnc1 | 1.1 | Activity [3]: 125 min⁻¹; Activity [4]: 263 min⁻¹; Activity [5]: 178 min⁻¹; Activity [6]: 300 min⁻¹; Activity [7]: 208 min⁻¹; Activity [10]: 227 min⁻¹; Activity [11]: 236 min⁻¹; Activity [9]: 250 min⁻¹
14 | CCCCCCCSC(=S)NNC(=O)c1ccncc1 | 1.95 | 
15 | CCCCCCCCCSC(=S)N(C)NC(=O)c1ccccn1 |  | Activity [2]: inactive
16 | CCCCCCCCCSC(=S)NNC(=O)c1ccncc1 | 0.86 | Activity [3]: 178 min⁻¹; Activity [5]: 278 min⁻¹; Activity [7]: 214 min⁻¹; Activity [10]: 222 min⁻¹; Activity [11]: 250 min⁻¹; Activity [9]: 361 min⁻¹
17 | CCCCCSC(=S)NNC(=O)c1cccnc1 | 105 | 
18 | CCCCCSC(=S)NNC(=O)c1ccccn1 | 90 | 

Row | SMILES | Activity [1] [µM] | further results
19 | CCCCCCSC(=S)NN | 350 | 
20 | CCCCCCCSC(=S)NNC(=O)c1ccccn1 | 4.7 | 
21 | CCSC(=S)NNC(=O)c1ccccn1 | 1280 | 
22 | CSC(=S)NNC(=O)c1cccnc1 | 2160 | 
23 | CCCCSC(=S)NNC(=O)c1ccncc1 | 62.5 | 
24 | CCSC(=S)NNC(=O)c1cccnc1 | 1000 | 
25 | CCCCSC(=S)NNC(=O)c1ccccn1 | 240 | 
26 | CCCCCCCSC(=S)NN | 140 | 
27 | CCSC(=S)NNC(=O)c1ccncc1 | 1200 | 
28 | CCCSC(=S)NNC(=O)c1ccncc1 | 109 | 
29 | CCCCCSC(=S)NN | 900 | 
30 | CCCCSC(=S)NNC(=O)c1cccnc1 | 360 | 
31 | CCCCCCCSC(=S)NNC(=O)c1cccnc1 | 14 | 
32 | CCCCCCSC(=S)NNC(=O)c1ccncc1 | 6.58 | 
33 | CCCSC(=S)NNC(=O)c1ccccn1 | 290 | 
34 | CCCCCSC(=S)N(C)NC(=O)c1ccccn1 |  | Activity [12]: inactive
35 | CSC(=S)NNC(=O)c1ccccn1 | 1870 | 

— ChEMBL document CHEMBL3272048, “Syntheses and uncoupling activities of alkyl dithiocarbazates and alkyl pyridinecarbonyldithiocarbazates” (J Med Chem, 1978)
